experiment: Toxicity liver stage against HepG2, at 10uM; type: cell-based; parameters: test concentration 10 uM, cell line HepG2-A16-CD81EGFP; details: human, HepG2-A16-CD81EGFP cells; read-out: INHIBITION
Outline: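 Uninfected HepG2-A16-CD81EGFP cells, 3 × 10^3 per well, 1536-well, plated on prespotted compound at 10 μM final, parasite-free screening media added to match infected plates; puromycin 10 μM positive, DMSO 0.5% negative; run in parallel with 48 h PbLuc assay at 37 °C, 5% CO2; viability by CellTiter-Glo luminescence, normalized to controls.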

Row | SMILES | cytotoxicity at 10 µM
1 | N#Cc1ccccc1NC(=O)c1ccc2c(c1)OCO2 | -10.4%
2 | c1cc(-c2c[nH]c([C@@H]3COCCN3Cc3csnn3)n2)ccn1 | 3.07%
3 | CCNC(=O)NC[C@@H]1C=C(C)[C@H](CC(=O)NCCN(C)C)C[C@H]1C(C)C | 2.43%
4 | CC(=O)c1cccc(S(=O)(=O)NCC(C)(O)c2cccs2)c1 (stereo not given) | -17%
5 | O=S(=O)(C1CC1)N1CCO[C@@H]2CN(Cc3ccco3)C[C@@H]2C1 | -140%
6 | CN(C)C(=O)CN1CCO[C@H]2CN(c3ccccn3)C[C@H]21 | 8.16%
7 | CCN1C(=O)CC(c2cnn(C)c2)C12CCN(C(=O)c1ccc[nH]1)CC2 (stereo not given) | 8.82%
8 | Cc1ccc(CN2CCC3(CCN(Cc4ccncc4)CC3)CC2)cc1 | 8.4%
9 | O=C(c1ccncc1)N1CCCn2nnc(Cn3cccn3)c2C1 | 6.01%
10 | COCc1ncn2c1CN(C(=O)c1cnc3ccccc3c1)CC2 | -2.39%
11 | CO[C@@H]1CC[C@H]2[C@H]1OCCN2C(=O)C1CCOCC1 | 3.33%
12 | O=C(COc1coc(CN2CCSCC2)cc1=O)c1ccccc1 | 9.21%
13 | CCn1c(=O)c2sccc2n(CC(=O)Nc2cccc(Cl)c2)c1=O | 0.115%
14 | O=c1[nH]nc2c(N3CCC(NC4CCOCC4)CC3)nccn12 | 7.19%
15 | Cn1c(=O)c2c(n3ncnc13)NC(=O)CC2c1cccc(Br)c1 (stereo not given) | 7.83%
16 | O=C(c1n[nH]cc1Br)N1CCOCC1 | 5.31%
17 | Cc1nc(N2CCN(C(=O)c3ccncc3)CC2)c2c(n1)c(C)nn2C | 10.3%
18 | CC(NC(=O)c1ccc(F)cc1F)c1cnn(C)c1 (stereo not given) | 3.68%
19 | Cc1noc2nc(C3CC3)c(Cl)c(C(=O)O)c12 | -1.25%
20 | CCn1c(NCc2ccccc2)nc2c(C)nn(C)c2c1=O | 10.6%
21 | Cc1cccc(CNc2n[nH]c(C)n2)c1 | -4.09%
22 | CN1CCN(c2nsc(-c3ccccc3)c2C#N)CC1 | 1.28%

Row | SMILES | cytotoxicity at 10 µM
23 | CSCc1cccc(S(=O)(=O)N2CCCC2)c1 | 8.49%
24 | Cn1nccc1CNC(=O)C1CCCCC1 | 7.89%
25 | COc1c(Br)c(C(=O)NC2CC2)nn1C | 3.18%
26 | O=S1(=O)NC(c2ccnc(N3CCCC3)n2)=Nc2ccccc21 | 12.8%
27 | c1cnc(CC2CCN(c3cnccn3)CC2)cn1 | 4.44%
28 | CN(CCOc1ccccc1F)C1CCOC1=O (stereo not given) | -147%
29 | CCn1ccnc1CN1CCN(C(C)C)CC1C (stereo not given) | -6.58%
30 | CC(C)Oc1ccccc1CNC(=O)N(C)C(C)CS(C)(=O)=O (stereo not given) | -48.4%
31 | O=C(NCC1CCOC1)c1cc(-c2ccccc2Cl)[nH]n1 (stereo not given) | -3.11%
32 | Cc1ccc(C(=O)N2CCOCC2)cc1NCc1ccsc1 | -6.96%
33 | CCn1nc2c(cc1=O)CN(CCCOc1ccc(C#N)cc1)CC2 | 14%
34 | CN(C1CCN(c2ccccn2)CC1)S(=O)(=O)c1cccs1 | 13.3%
35 | CCOC(C)C(=O)N(C)C1CCN(c2ccc(OC)cc2)CC1 (stereo not given) | -1.57%
36 | Cc1ccc(CN(C(=O)C(C)NC(N)=O)C2CC2)cc1C (stereo not given) | 7.47%
37 | CCC(C)(C)NC(=O)Cn1cc(C(N)=O)c(-c2ccccc2)n1 | -6.84%
38 | COc1ccc(C)cc1CN(Cc1nc(C)c(C)o1)C1CCN(C)C1 (stereo not given) | -3.41%
39 | CNC(=O)c1sc(C2CCCC2)nc1C | 13.1%
40 | CC(C)CC(NC(=O)c1ccn(C)c(=O)c1)c1cccs1 (stereo not given) | 1.67%
41 | Cc1cccc(C2(O)CCN(C(=O)c3ccc(N(C)C)cc3)CC2)c1C | -2.96%
42 | C=C(C)CN(CC)Cc1nc(C)no1 | -15.8%
43 | CC(C)N(CCS(C)(=O)=O)Cc1csc(-c2ccccc2F)n1 | -49.3%
44 | Cc1cc(CNC(=O)Nc2cc(F)cc(N3CCCC3)c2)no1 | -17.7%

Row | SMILES | cytotoxicity at 10 µM
45 | CC(C)(C)S(=O)(=O)c1ccc(N2CCC(n3cncn3)CC2)cn1 | 3.94%
46 | COCCCC(=O)N(C)c1ccc(F)c(Cl)c1 | -0.577%
47 | Cc1nc(COc2ccc(N(C)S(C)(=O)=O)cc2)sc1C | -2.75%
48 | CN(CC(F)(F)F)C(=O)C1CSCN1C(=O)OC(C)(C)C (stereo not given) | -0.265%
49 | CNC(=O)[C@H]1C[C@@H]2CN(C(=O)c3ccncc3F)C[C@@H]2N1C | -111%
50 | Cc1csc(CN2C[C@@H]3CN(S(C)(=O)=O)CCO[C@@H]3C2)n1 | -98.3%
51 | O=C(c1ccnnc1)N1CCC2(CC1)CN(c1ccccn1)CCO2 | -81.5%
52 | CN(C)C(=O)N1C[C@H]2CN(Cc3cccc(F)c3)C(=O)[C@H]2C1 | 4.61%
53 | O=C1NCCN(CC2CC2)C12CCN(Cc1ccc3c(c1)OCO3)CC2 | -1.06%
54 | Cc1nn(C)c2nc(N(Cc3nccs3)C3CC3)sc12 | -45.9%
55 | CCN1CCN(C(=O)c2ccc3c(c2)CCCN3)[C@H]2CS(=O)(=O)C[C@H]21 | -57.8%
56 | CCN1CC2(CCC1=O)CCN(Cc1cccc(C#N)c1)CC2 | -1.1%
57 | CSCCCNC(=O)C(c1ccccc1C)N(C)C (stereo not given) | 4.68%
58 | Cc1cc2cccc(C(=O)N3CCOC(CCN(C)C)C3)c2o1 (stereo not given) | 5.91%
59 | COc1ccc(NC(=O)N2CCCC(CO)C2)c(C)c1 (stereo not given) | -8.33%
60 | CN1CC2(CCN(Cc3cc(Cl)ccc3OCC(=O)O)CC2)OC1=O | 1.6%
61 | CCN(C)C(=O)Cn1c(-c2ccco2)nn(-c2ccccc2OC)c1=O | 0.832%
62 | CC(C)CN1CCn2nc(CNc3ncnc4[nH]cnc34)cc2C1 | 6.88%
63 | Cc1cccc(=O)n1CCC(=O)N(C)Cc1cccc2ncccc12 | 0.66%
64 | CCn1cc(C(=O)NCc2cccnc2N(C)Cc2ccccc2)cn1 | 1.18%
65 | COc1cccc(Cn2ncnc2CNC(C)=O)c1 | 0.15%
66 | CC(C)[C@@H]1CN(CCOc2ccccc2)C[C@H]1NS(=O)(=O)N(C)C | -43%

Row | SMILES | cytotoxicity at 10 µM
67 | COc1ccc(Cc2ncc3c(n2)CN(C(=O)CCO)C3)cc1 | 2.37%
68 | C=C(C)CNc1ccc(C(=O)N(CC)Cc2nccn2C)cn1 | -9.36%
69 | Cc1cc(C)nc(N2CC[C@@]3(O)CCN(S(=O)(=O)N(C)C)C[C@H]3C2)n1 | 3.5%
70 | CCC(C(=O)N1CCN(C(=O)N2CCOCC2)CC1)n1cccn1 (stereo not given) | 2.35%
71 | CC(=O)c1cnc(NCCN2CCCC2)nc1C | -3.73%
72 | O=C1NCC(c2ccc(Cl)cc2)Cc2[nH]c(CCN3CCOCC3)nc21 (stereo not given) | -5.68%
73 | CC(C)CN1CCc2[nH]cnc2C12CCN(C(=O)c1ccc[nH]1)CC2 | 14.7%
74 | CCCN(CCO)C(=O)c1cc(COc2ccc3c(c2)CCCC3)on1 | -159%
75 | CCn1c(C2CCN(C(=O)c3ccc4cc[nH]c4c3)CC2)n[nH]c1=O | -18.5%
76 | COc1ccc(C(=O)N2CCC3(CCC(=O)N(C(C)C)C3)CC2)cc1C | -3.47%
77 | CCN1CCC[C@@H]1CNC(=O)c1cc(COc2ccccc2)[nH]n1 | 0.635%
78 | Cc1ccc(C)c2c(O)cc(CNCCNC(=O)C(C)C)nc12 | -8.14%
79 | COc1cccc(C(C(=O)O)N2CCCN(C3CCCC3)CC2)c1OC (stereo not given) | -11.3%
80 | CCNc1ncc(C(=O)NC(c2ccccc2)c2ccco2)cn1 (stereo not given) | 5.94%
81 | CC(C)CN1CCc2[nH]cnc2C12CCN(C(=O)c1cncn1C)CC2 | -8.1%
82 | Cc1cc(=O)[nH]c(=O)n1-c1ccccc1Br | 7.89%
83 | Cn1c(N2CCOCC2)nc2cc(C(=O)N[C@@H]3CC[C@@H](N)C3)ccc21 | -1.07%
84 | CCN1CCN(C2CCN(CCOc3ccc(F)cc3)CC2)C1=O | -5.38%
85 | O=C(Cc1cccc(F)c1)NCCNCc1cccnc1 | -1.56%
86 | CC(=O)NC(C)C(=O)NCc1ccc(N2CCNC(=O)C2)cc1 (stereo not given) | 2.03%
87 | CC(C)(C)N1CCN(C(=O)Nc2cc(C(F)(F)F)c[nH]c2=O)CC1 | 5.08%
88 | Cc1nnc(NC(=O)NCc2ccc(N3CCC(C)CC3)nc2)s1 | -1.36%

Row | SMILES | cytotoxicity at 10 µM
89 | CC(C)c1nccn1C1CCCN(C(=O)CCc2cnn(C)c2)C1 (stereo not given) | -1.58%
90 | O=C(CN1CCc2cncnc2C1)NCCOc1cccc(Cl)c1 | -6.88%
91 | c1ccc(-n2nnnc2CNCC2CCCN2c2cccnn2)cc1 (stereo not given) | -4.14%
92 | Cn1c(CN2CCCC(Cn3cncn3)C2)nc2ccccc21 (stereo not given) | -6.78%
93 | Cc1nc2cc(C(=O)N3CCCC(n4ccnc4)C3)ccc2n1C (stereo not given) | -8.44%
94 | Cc1cnn(C2CCCN(C(=O)c3ccc(-n4ccnc4)cc3)C2)c1 (stereo not given) | -1.14%
95 | CCc1nc(CN2CCCC(Cn3nc(C)nc3C)C2)no1 (stereo not given) | -2.68%
96 | CC(=O)NCC1CCN(c2cc(C)nc(-c3ccncc3)n2)CC1 | -1.36%
97 | Cc1cnc(CN2CCC(N(C)Cc3noc(C4CC4)n3)C2)o1 (stereo not given) | -12.6%
98 | CS(=O)(=O)N1CCC(NC(=O)COc2ccc3ccccc3c2)CC1 | -5.56%
99 | CCNC(=O)NC(=O)CN(CC(C)O)c1ccccc1 (stereo not given) | 1.32%
100 | CCc1[nH]ncc1C(=O)N1CCCC(n2nc(C)nc2C)C1 (stereo not given) | -6.02%
101 | O=C(Cn1nc(-c2ccc(F)cc2)oc1=O)Nc1ccccc1 | 0.967%
102 | CC(C)c1cc(NC(=O)CN2CCc3cncnc3C2)on1 | -8.83%
103 | c1csc(CN2CCc3ncnc(C4CCOC4)c3CC2)c1 (stereo not given) | 8.01%
104 | O=C(c1cnccn1)N1C[C@@H](OCc2ccncc2)[C@@H]2OCCC[C@@H]21 | -2.91%
105 | O=C1CCCN1Cc1nnc2n1CCN(Cc1ccoc1)CC2 | 2.72%
106 | c1cncc(CN2CC[C@H]3O[C@@H](COCC4CCOCC4)CC[C@H]32)c1 | -73.5%
107 | CN(C)CCN1CCC2(CCCN(Cc3cccn3C)C2)C1=O (stereo not given) | -114%
108 | Cc1cccc(CN2CC[C@@H]3[C@@H]2CCN3Cc2cccs2)n1 | -117%
109 | c1cncc(-c2nnn3c2COCC(CNC2CCOCC2)C3)c1 (stereo not given) | -77%
110 | CN(C)C(=O)[C@H]1C[C@H]2CN(S(=O)(=O)c3ccccc3)C[C@@H]1O2 | -83.1%

Source: ChEMBL document CHEMBL4513216, “Probing the Open Global Health Chemical Diversity Library for Multistage-Active Starting Points for Next-Generation Antimalarials” (ACS Infect Dis, 2020)
